Values belong to the compound of their own block, whether it stands above or below them. The source made the active and inactive calls. The rule behind the calls is not given here.
Columns and labels:
Cytochrome P450 26A1 [1] = biological target: T1, Cytochrome P450 26A1 (Homo sapiens, UniProt O43174); assay: Inhibition of human CYP26A1 assessed using [11,12-3H]ATRA as substrate by scintillation counting
T1 sequence (O43174 whole entry): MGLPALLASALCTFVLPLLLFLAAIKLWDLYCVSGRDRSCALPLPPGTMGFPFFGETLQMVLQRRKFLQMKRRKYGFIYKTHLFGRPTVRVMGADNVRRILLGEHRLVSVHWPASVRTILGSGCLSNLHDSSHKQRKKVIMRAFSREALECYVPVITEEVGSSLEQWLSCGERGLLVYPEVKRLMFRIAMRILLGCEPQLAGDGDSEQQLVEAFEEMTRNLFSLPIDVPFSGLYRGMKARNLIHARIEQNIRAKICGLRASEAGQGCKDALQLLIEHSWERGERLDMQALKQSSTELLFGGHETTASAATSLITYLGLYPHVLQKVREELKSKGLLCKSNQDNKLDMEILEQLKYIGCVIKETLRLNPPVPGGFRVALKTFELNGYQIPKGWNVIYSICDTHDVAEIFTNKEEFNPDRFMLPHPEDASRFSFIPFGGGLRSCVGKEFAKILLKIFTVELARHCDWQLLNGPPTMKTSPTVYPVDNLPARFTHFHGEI
In short: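 CYP26 source: microsomes from MCF-7 cells pretreated 24 h with ATRA to induce CYP26, isolated by differential centrifugation. 50 μg microsomal protein in 50 mM Tris pH 7.4, 150 mM KCl, 10 mM MgCl₂, 0.02% BSA, 2 mM NADPH, 10 nM ATRA plus 0.1 μCi ³H-ATRA. Inhibitor 1–1000 nM, 1 h at 37 °C. Acetonitrile quench, retinoids resolved on C18 HPLC.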

CYP1A2 = biological target: T2, CYP1A2 (Homo sapiens, UniProt P05177); assay: Inhibition of CYP1A2 in human liver microsomes at 0.4 uM; assay type: ADME, Microsome
T2 sequence (P05177 whole entry): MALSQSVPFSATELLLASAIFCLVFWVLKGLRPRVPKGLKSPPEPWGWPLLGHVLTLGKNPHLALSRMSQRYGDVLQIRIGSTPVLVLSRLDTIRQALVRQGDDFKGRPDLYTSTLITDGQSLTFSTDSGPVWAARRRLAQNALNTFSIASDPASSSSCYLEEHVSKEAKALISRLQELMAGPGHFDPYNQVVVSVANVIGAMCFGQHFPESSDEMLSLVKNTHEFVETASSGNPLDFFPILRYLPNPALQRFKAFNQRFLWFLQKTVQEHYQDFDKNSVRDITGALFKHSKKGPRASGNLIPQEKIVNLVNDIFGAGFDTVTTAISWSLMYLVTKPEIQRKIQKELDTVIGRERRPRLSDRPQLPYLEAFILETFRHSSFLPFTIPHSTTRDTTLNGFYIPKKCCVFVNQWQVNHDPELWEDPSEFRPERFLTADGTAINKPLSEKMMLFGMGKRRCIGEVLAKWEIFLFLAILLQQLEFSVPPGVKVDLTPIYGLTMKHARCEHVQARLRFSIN

CYP3A4 = CYP3A4 (Homo sapiens, UniProt P08684); assay: Inhibition of CYP3A4 in human liver microsomes at 0.4 uM; assay type: ADME, Microsome
Sequence of CYP3A4 (P08684 whole entry): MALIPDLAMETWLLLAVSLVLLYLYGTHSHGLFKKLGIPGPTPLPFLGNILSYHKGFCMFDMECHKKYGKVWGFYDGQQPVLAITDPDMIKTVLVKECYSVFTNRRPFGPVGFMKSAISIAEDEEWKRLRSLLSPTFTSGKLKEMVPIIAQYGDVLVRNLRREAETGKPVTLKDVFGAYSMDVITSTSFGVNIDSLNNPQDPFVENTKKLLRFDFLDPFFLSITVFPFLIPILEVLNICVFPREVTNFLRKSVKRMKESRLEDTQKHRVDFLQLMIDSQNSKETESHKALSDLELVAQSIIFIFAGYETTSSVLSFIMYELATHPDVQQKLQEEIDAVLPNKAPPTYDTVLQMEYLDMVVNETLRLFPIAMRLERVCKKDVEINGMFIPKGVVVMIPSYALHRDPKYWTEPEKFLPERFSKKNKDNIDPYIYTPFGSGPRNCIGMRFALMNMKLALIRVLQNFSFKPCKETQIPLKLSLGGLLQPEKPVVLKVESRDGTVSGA

CYP2C9 = CYP2C9 (Homo sapiens, UniProt P11712); assay: Inhibition of CYP2C9 in human liver microsomes at 0.4 uM; assay type: ADME, Microsome
Sequence of CYP2C9 (P11712 whole entry): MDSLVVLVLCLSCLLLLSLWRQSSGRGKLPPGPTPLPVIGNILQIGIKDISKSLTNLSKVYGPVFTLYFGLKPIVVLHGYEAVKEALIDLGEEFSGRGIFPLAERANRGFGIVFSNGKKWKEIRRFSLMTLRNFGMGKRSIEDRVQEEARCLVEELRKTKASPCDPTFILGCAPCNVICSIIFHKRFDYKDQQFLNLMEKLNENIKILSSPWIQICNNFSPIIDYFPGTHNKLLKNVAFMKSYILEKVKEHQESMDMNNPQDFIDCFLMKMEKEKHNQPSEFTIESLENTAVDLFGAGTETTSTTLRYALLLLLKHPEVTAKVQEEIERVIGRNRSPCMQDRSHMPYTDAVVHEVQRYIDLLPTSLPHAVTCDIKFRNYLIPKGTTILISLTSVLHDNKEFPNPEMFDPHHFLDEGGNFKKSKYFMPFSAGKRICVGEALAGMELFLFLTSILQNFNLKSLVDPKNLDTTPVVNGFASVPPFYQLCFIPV

CYP2C19 = CYP2C19 (Homo sapiens, UniProt P33261); assay: Inhibition of CYP2C19 in human liver microsomes at 0.4 uM; assay type: ADME, Microsome
Sequence of CYP2C19 (P33261 whole entry): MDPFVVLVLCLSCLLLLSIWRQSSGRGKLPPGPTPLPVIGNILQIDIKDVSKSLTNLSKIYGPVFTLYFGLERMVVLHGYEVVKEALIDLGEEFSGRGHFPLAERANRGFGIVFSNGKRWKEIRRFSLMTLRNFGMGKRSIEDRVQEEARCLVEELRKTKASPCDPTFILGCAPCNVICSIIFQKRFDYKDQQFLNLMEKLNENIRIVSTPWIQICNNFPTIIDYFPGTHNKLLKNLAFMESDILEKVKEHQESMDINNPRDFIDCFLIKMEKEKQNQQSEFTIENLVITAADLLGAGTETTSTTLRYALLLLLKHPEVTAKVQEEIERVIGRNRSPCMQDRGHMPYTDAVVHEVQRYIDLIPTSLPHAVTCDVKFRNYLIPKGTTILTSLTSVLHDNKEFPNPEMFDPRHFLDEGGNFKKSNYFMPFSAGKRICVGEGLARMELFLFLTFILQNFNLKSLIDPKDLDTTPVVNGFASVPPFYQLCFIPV

CYP2D6 = CYP2D6 (Homo sapiens, UniProt P10635); assay: Inhibition of CYP2D6 in human liver microsomes at 0.4 uM; assay type: ADME, Microsome
Sequence of CYP2D6 (P10635 whole entry): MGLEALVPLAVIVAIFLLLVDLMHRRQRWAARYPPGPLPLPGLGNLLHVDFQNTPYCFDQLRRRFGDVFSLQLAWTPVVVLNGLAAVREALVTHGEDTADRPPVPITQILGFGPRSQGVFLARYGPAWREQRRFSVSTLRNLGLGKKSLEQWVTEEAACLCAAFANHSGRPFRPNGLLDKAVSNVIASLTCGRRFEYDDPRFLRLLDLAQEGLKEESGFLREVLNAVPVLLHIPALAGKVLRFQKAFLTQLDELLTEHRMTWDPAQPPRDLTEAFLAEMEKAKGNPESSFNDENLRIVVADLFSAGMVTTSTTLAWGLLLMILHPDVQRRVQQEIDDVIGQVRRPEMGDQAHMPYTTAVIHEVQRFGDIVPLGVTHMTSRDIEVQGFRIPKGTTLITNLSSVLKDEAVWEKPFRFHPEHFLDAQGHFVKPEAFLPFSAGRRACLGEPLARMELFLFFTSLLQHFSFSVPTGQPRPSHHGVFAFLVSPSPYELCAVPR

SH-SY5Y = assay: Increase in CYP26A1 mRNA expression in human SH-SY5Y cells at 1 uM after 72 hrs by RT-PCR analysis in the presence of 0.1 uM all-trans-retinoic acid; assay type: functional
In short: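 SH-SY5Y cells grown in RPMI 1640 with 10% FCS and 2 mM L-glutamine. Treated 72 h with 0.1 μM ATRA plus inhibitor at 1 μM; inhibitors in ethanol diluted in medium. Total RNA reverse transcribed for TaqMan real-time PCR of CYP26A1, normalized to β-actin. Fold increase relative to cells given […]; mean ± SD, n = 6.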

Cytochrome P450 2C9 = Cytochrome P450 2C9 (Homo sapiens, UniProt P11712); assay: Inhibition of CYP2C9 in human liver microsomes; assay type: ADME, Microsome
Sequence of Cytochrome P450 2C9 (P11712 whole entry): as the sequence (P11712 whole entry) above

[2] = Half-life in human liver microsomes; assay type: ADME, Microsome
Cytochrome P450 1A2 = biological target: T3, Cytochrome P450 1A2 (Homo sapiens, UniProt P05177); assay: Inhibition of CYP1A2 in human liver microsomes; assay type: ADME, Microsome
T3 sequence (P05177 whole entry): T2 sequence (P05177 whole entry)

Cytochrome P450 3A4 = Cytochrome P450 3A4 (Homo sapiens, UniProt P08684); assay: Inhibition of CYP3A4 in human liver microsomes; assay type: ADME, Microsome
Sequence of Cytochrome P450 3A4 (P08684 whole entry): as the sequence (P08684 whole entry) above

Cytochrome P450 2C19 = Cytochrome P450 2C19 (Homo sapiens, UniProt P33261); assay: Inhibition of CYP2C19 in human liver microsomes; assay type: ADME, Microsome
Sequence of Cytochrome P450 2C19 (P33261 whole entry): as the sequence (P33261 whole entry) above

Cytochrome P450 2D6 = Cytochrome P450 2D6 (Homo sapiens, UniProt P10635); assay: Inhibition of CYP2D6 in human liver microsomes; assay type: ADME, Microsome
Sequence of Cytochrome P450 2D6 (P10635 whole entry): as the sequence (P10635 whole entry) above

Cytochrome P450 26A1 [3] = biological target: T1, Cytochrome P450 26A1; assay: Inhibition of CYP26 in human MCF-7 cell microsomes

Compound: CC(C)(C(=O)OCc1ccccc1)C(c1ccc(Nc2ccc3ccccc3c2)cc1)n1ccnc1 (stereo unspecified)
- IC50 (Cytochrome P450 26A1 [1]): 400 nM

Compound: CC(C)(C(=O)O)C(c1ccc(Nc2ccc3ccccc3c2)cc1)n1ccnc1 (stereo unspecified)
- IC50 (Cytochrome P450 26A1 [1]): 300 nM

Compound: c1ccc(C(c2ccc(Nc3ccc4ccccc4c3)cc2)n2ccnc2)cc1 (stereo unspecified)
- IC50 (Cytochrome P450 26A1 [1]): 500 nM

Compound: CC(C)(C(=O)O)C(c1ccc(Nc2ccc3ccccc3c2)cc1)n1cncn1 (stereo unspecified)
- IC50 (Cytochrome P450 26A1 [1]): > 1000 nM

Compound: C[C@H]([C@@H](c1ccc(Nc2nc3ccccc3s2)cc1)n1ccnc1)N(C)C
- IC50 (Cytochrome P450 2C9): 11000 nM

Compound: COC(=O)C(C)(C)C(c1ccc(Nc2ccc3ccccc3c2)cc1)n1ccnc1 (stereo unspecified)
- Activity (SH-SY5Y): Active
- IC50 (Cytochrome P450 2C9): 8000 nM
- half-life [2]: 5.02 h

Compound: CNC(=O)C(C)(C)C(c1ccc(Nc2ccc3ccccc3c2)cc1)n1cncn1 (stereo unspecified)
- IC50 (Cytochrome P450 26A1 [1]): 350 nM

Now from value to compound, other results behind:

- IC50 (Cytochrome P450 26A1 [1]): 75 nM
- inhibition at 0.4 µM (CYP1A2): 11%
- inhibition at 0.4 µM (CYP3A4): 95%
- inhibition at 0.4 µM (CYP2C9): 52%
- inhibition at 0.4 µM (CYP2C19): 21%
- inhibition at 0.4 µM (CYP2D6): 29%
Compound: CN(C)C(=O)C(C)(C)C(c1ccc(Nc2ccc3ccccc3c2)cc1)n1ccnc1 (stereo unspecified)

- IC50 (Cytochrome P450 26A1 [1]): 290 nM
Compound: CC(C)OC(=O)C(C)(C)C(c1ccc(Nc2ccc3ccccc3c2)cc1)n1ccnc1 (stereo unspecified)

- IC50 (Cytochrome P450 26A1 [1]): 200 nM
Compound: CCCCOC(=O)C(C)(C)C(c1ccc(Nc2ccc3ccccc3c2)cc1)n1ccnc1 (stereo unspecified)

- IC50 (Cytochrome P450 26A1 [1]): 0.35 nM
- inhibition at 0.4 µM (CYP1A2): 20%
- inhibition at 0.4 µM (CYP3A4): 61%
- inhibition at 0.4 µM (CYP2C9): 43%
- inhibition at 0.4 µM (CYP2C19): 30%
- inhibition at 0.4 µM (CYP2D6): 15%
Compound: CCOC(=O)C(C)(C)C(c1ccc(Nc2ccc3ccccc3c2)cc1)n1ccnc1 (stereo unspecified)
- fold change (FC) (SH-SY5Y): 5.8

- IC50 (Cytochrome P450 26A1 [1]): 140 nM
Compound: CCCCCOC(=O)C(C)(C)C(c1ccc(Nc2ccc3ccccc3c2)cc1)n1ccnc1 (stereo unspecified)

- IC50 (Cytochrome P450 26A1 [1]): 12 nM
- inhibition at 0.4 µM (CYP1A2): 15%
- inhibition at 0.4 µM (CYP3A4): 86%
- inhibition at 0.4 µM (CYP2C9): 45%
- inhibition at 0.4 µM (CYP2C19): 14%
- inhibition at 0.4 µM (CYP2D6): 13%
Compound: CNC(=O)C(C)(C)C(c1ccc(Nc2ccc3ccccc3c2)cc1)n1ccnc1 (stereo unspecified)
- Activity (SH-SY5Y): Active

- IC50 (Cytochrome P450 26A1 [1]): 50 nM
Compound: CC(C)(C(N)=O)C(c1ccc(Nc2ccc3ccccc3c2)cc1)n1ccnc1 (stereo unspecified)
- fold change (FC) (SH-SY5Y): 4.1

- IC50 (Cytochrome P450 26A1 [1]): 0.35 nM
- inhibition at 0.4 µM (CYP1A2): 10%
- inhibition at 0.4 µM (CYP3A4): 22%
- inhibition at 0.4 µM (CYP2C9): 38%
- inhibition at 0.4 µM (CYP2C19): 16%
- inhibition at 0.4 µM (CYP2D6): -2%
- IC50 (Cytochrome P450 1A2): 10900 nM
- IC50 (Cytochrome P450 3A4): 330 nM
- IC50 (Cytochrome P450 2C9): 21400 nM
- IC50 (Cytochrome P450 2C19): 3140 nM
- IC50 (Cytochrome P450 2D6): 1800 nM
- half-life [2]: 3.73 h
- IC50 (Cytochrome P450 26A1 [3]): 0.3 nM
Compound: COC(=O)C(C)(C)C(c1ccc(Nc2ccc3ccccc3c2)cc1)n1cncn1 (stereo unspecified)
- fold change (FC) (SH-SY5Y): 5.2

- IC50 (Cytochrome P450 26A1 [1]): 40 nM
Compound: COc1ccc2cc(Nc3ccc(C(n4ccnc4)C(C)(C)CO)cc3)ccc2c1 (stereo unspecified)
- fold change (FC) (SH-SY5Y): 3.7

- IC50 (Cytochrome P450 26A1 [1]): 120 nM
Compound: CC(C)NC(=O)C(C)(C)C(c1ccc(Nc2ccc3ccccc3c2)cc1)n1ccnc1 (stereo unspecified)

Reference: ChEMBL document CHEMBL1828563, “Synthesis and biological evaluation of 3-(1H-imidazol- and triazol-1-yl)-2,2-dimethyl-3-[4-(naphthalen-2-ylamino)phenyl]propyl derivatives as small molecule inhibitors of retinoic acid 4-hydroxylase (CYP26)” (J Med Chem, 2011)
